Data on three molecules can be found in ChEMBL document CHEMBL1124239, “Decomposition of N-(2-chloroethyl)-N-nitrosocarbamoyl amino acid amides” (J Med Chem, 1988).

SMILES strings stand for the structures.

Data set [1] in a line: Half-life evaluated in 0.1 M phosphate buffer, 37 degree Centigrade. Type of data set: ADME. A digest of the protocol:
(§1)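 Decomposition was followed in aqueous solution. Rate constants and half-lives were calculated assuming apparent first-order kinetics.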

A short description of data set [2]: Rate constant at a concentration of 2.54M*10e-3 was determined. It counts as ADME. In a few lines:
as §1

Data set [3] deals with Mus musculus. Put plainly: Increase in life span was tested after administration of single ip dose at 200 mg/kg (0.8 mmol/kg) in L1210 leukemia in mice; Toxic. It counts as toxicity, organism-based. Further details: dose 200 mg/kg, route intraperitoneal. Conditions: in vivo. A digest of the protocol: (§2)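 L1210 leukemia-bearing mice got a single ip dose on the first day after transplantation. Read-out was median survival in days, treated (T) versus control (C). %ILS = (T − C)/C × 100. Doses are given in both mg/kg and mmol/kg; "tox" marks doses that were toxic.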

Data set [4] concerns Mus musculus. Put plainly: Increase in life span was tested after administration of single maximal effective ip dose at 100 mg/kg (0.4 mmol/kg) in L1210 leukemia in mice. It counts as functional. As to conditions: route intraperitoneal. A digest of the protocol: as §2
For data set [5], the system named is Mus musculus. In words: Increase in life span was tested after administration of single ip dose at 40 mg/kg (0.16 mmol/kg) in L1210 leukemia mice; Toxic. It counts as toxicity, organism-based. Further details: dose 40 mg/kg, route intraperitoneal. As to conditions: in vivo. In a few lines:
as §2

Data set [6] concerns Mus musculus. Put plainly: Increase in life span was tested after administration of single maximal effective ip dose at 20 mg/kg (0.08 mmol/kg) in L1210 leukemia mice. It counts as functional. Conditions: route intraperitoneal. In a few lines: as §2
The test system of data set [7] is Mus musculus. Put plainly: Increase in life span was tested after administration of single ip dose at 38 mg/kg (0.21 mmol/kg) in L1210 leukemia in mice; Toxic. Further details: dose 38 mg/kg, route intraperitoneal. It counts as toxicity, organism-based. As to conditions: in vivo. In a few lines: as §2
Data set [8] has as its system Mus musculus. In words: Increase in life span was tested after administration of single maximal effective ip dose at 20 mg/kg (0.11 mmol/kg) in L1210 leukemia in mice. It counts as functional. As to conditions: route intraperitoneal. In a few lines: as §2

Broadly, the half-life is the time needed for the level to fall by half in the phase considered. As usually defined, the ILS is the gain in survival time of treated over control animals, in per cent. Read a low ILS as a small benefit in survival. Molecule `NC(=O)C1CCCN1C(=O)N(CCCl)N=O` (stereo not given) yielded a half-life in data set [1] of 4.26 h. The k in data set [2] stood at 0.00274 min⁻¹. Moreover, the ILS result in the data set on Mus musculus [3] is “Toxic”. The molecule also gave an ILS at 100 mg/kg with Mus musculus [4] of 420%.
The molecule `CC(C)C(NC(=O)N(CCCl)N=O)C(N)=O` (stereo not given) registered a half-life in data set [1] of 0.258 h. The same molecule had a k in data set [2] of 0.0452 min⁻¹. For the same molecule, the ILS entry in the data set on Mus musculus [5] is “Toxic”. Also, in the data set on Mus musculus [6], the ILS at 20 mg/kg worked out at 212%.
Take `O=NN(CCCl)C(=O)NCCCl` [CARMUSTINE]: the increase in lifespan (ILS) result in the data set on Mus musculus [7] is “Toxic”. Besides, in the data set with Mus musculus [8], the increase in life span (ILS) at 20 mg/kg came to 115%.
